This sample holds only a part of the variants without activity.
B1: tRNA (parent)
chain: GUUCCGUUGGCGUAAUGGUAACGCGUCUCCCUCCUAAGGAGAAGACUGCGGGUUCGAGUCCCGUACGGAACG

Variants of: B1
Test: yeast fitness relative to wild type (ratio to wild type); higher = fitter; tRNA-Arg(CCU), competitive growth, 37 C, YPD
Outline: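 Amplicons of the tRNA-Arg(CCU) gene were sequenced, 100-nucleotide paired-end, from the start population and from each end population of a pooled yeast competition. The competition, in six parallel replicates, lasted 24 hours in YPD at 37°C. Fitness relative to wild type was calculated from changes in genotype frequencies. Genotypes had to have ≥ 100 starting reads, and estimates < 0.5 were set to 0.5.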

Row | Variant | yeast fitness
1 | GUUCCGCUGGCGUAAUGGUAACGCGUCUCCCUCUUAAGGAGAAGACUGCGGCUUCGAGUCCCGUACGGAACG [U7C C34U G52C] | 0.579
2 | GUUCCGCUGGCGUAAUGGUAACGCGUCUCCCCGCUAAGGAGAAGACUGCGGGUUCGAGUCCCGUACGGAGCG [U7C U32C C33G A70G] | ≤ 0.5
3 | GUUCCGCUGGCGUAAUGGUAACGCGUCUCCCUCCUAAGGAGAAGACUGCGGGUUCGAGUCCCGUACGAAACG [U7C G68A] | 0.87
4 | GUUCCGCUGGCGUAAUGGUAACGCGUCUCCCUCCUAAGGAGAACACUGCGGGUUCGAGUCCCGUACGGAACG [U7C G44C] | 0.84
5 | GUUCCGCUGGCGUAAUGAUAACGCGUCUCCCUCCUAAGGAACAGACUGCCGGUUCGAGUCCCGUACGGAGCG [U7C G18A G41A A42C G50C A70G] | ≤ 0.5
6 | GUUCCGCUGGCGUAAUGGUAACGCGUCUCCCUCUUAAGGAGAAGACUGAGGGUUCCAGUCCAGUCCGGAACG [U7C C34U C49A G56C C62A A65C] | ≤ 0.5
7 | GUUCCGCUGGCGUAAUGGUAAUGCGUCUGCCUCCUAAGGAGAAGACUGCGGGUUCAAGUCCCGUACGGAUCG [U7C C22U C29G G56A A70U] | ≤ 0.5
8 | GUUCCGCUGGCGUAAUGGUAACGCGUCUCCCUCCUAAGGAACAGACUGCCGGUUCGAGUCCCGUACGGAGCG [U7C G41A A42C G50C A70G] | 0.571
9 | GUUCCGCAGGCGUAAUGGUAACGCGUUUCCCUCCUAAGGAGAAGACUGCGGGUUCGAGUCCCGUACGGAACG [U7C U8A C27U] | ≤ 0.5
10 | GUUCCGCUGGCGUAAUGGUAACGCGUCUCCCUCCUAAGGAGAAGCCUGCGGGUUCGAGUCCCGUACGGAGCG [U7C A45C A70G] | ≤ 0.5
11 | GUUCCGCUGGCGUAAUAGUAACGCGUCUCCCUCCUAAGGAGAAGACUGCGGGUUAGAGUCCCGUACGGAACG [U7C G17A C55A] | ≤ 0.5
12 | GUUCCGCUGGCGUAAUGGUAACGCGUCUCUCUCCUAAGGAGAAGACUGCGGGUUCGAGUCACGUACGGAACG [U7C C30U C61A] | ≤ 0.5
13 | GUUCCGCUGGCGUAAUGGUAACGCGUCUCCCUCCUAGGGAGAAGACUGAGGGUUCGAGUCCCGUACGGAACG [U7C A37G C49A] | ≤ 0.5
14 | GUUCCGCUGGCGUAAUGGUAACGGGUCUCCCUCCUAAGGAGAAGACUGCGGGUUCGAGUCCCGUACGGAACG [U7C C24G] | 0.645
15 | GUUCCGCUGGCGUAAUGGUAACGCGUCUCCCUCCUAAGGAGAAGACUGGGGGUUCGAGUCCCAUACGGAACG [U7C C49G G63A] | 0.748
16 | GUUCCGCUGGCGUAAUGGUAACGCGUCUCUCUCCUAAGGAGAAGACUGCGGGUUCGAGUCCCGUACGGAACG [U7C C30U] | 0.826
17 | GUUCCGCUGGCGUAAGGGUAACGCGUCUUCAUCCUAAGGAGAAGAUUGCGGGUUCGAGUCCCGUACGGAACG [U7C U16G C29U C31A C46U] | 0.566
18 | GUUCCGCUGGCGUAAUGGUAACGCGUCUCCCUCCUAAGGAGAAGACUGUGGGUUCGAGUCCCGUACGGAACG [U7C C49U] | 0.873
19 | GUUCCGCUGGCGAAAUGGUAACGUGUCUCCCUCCUAAGGAGAAGACUGCUAGUUCGAGACCCGUCCGGAACG [U7C U13A C24U G50U G51A U59A A65C] | ≤ 0.5

Row | Variant | yeast fitness
20 | GUUCCGCUGGCGUAAUGGUAACGCGUCUCCCUCCUAAGGAUAAGACUGCGGGUUCGACUCCCGUACGGAACG [U7C G41U G58C] | ≤ 0.5
21 | GUUCCGCUGGCGUAAUGGUAACGCGUCUCCCUCCUAAAGAGAAGACUGCAGGUUCGAAACCCGUACGGAACG [U7C G38A G50A G58A U59A] | 0.579
22 | GUUCCGCUGCCGUAAUGGUAACGUGUCUCCCUCCUAAGGAGAAGAUUGCGGGUUCGAGUCCCCUACGGAACG [U7C G10C C24U C46U G63C] | ≤ 0.5
23 | GUUCCGCUGGCGUAAUCGUGACGCGUAUCCCUCCUAAGGAGAAGACUACGGGUUCGAGUCCCGUACGGAACG [U7C G17C A20G C27A G48A] | 0.509
24 | GUUCCGCUGGCGUAAUGGUAACGCGUCUCCCUCCUAAGGAGAGGACCGCGGGUUCGAGCCCCGUACGGAACG [U7C A43G U47C U59C] | ≤ 0.5
25 | GUUCCGCUAGCGCAAUGGUAUCGCGUCUCCCUCCUAACGAGAAGAAUGCGGGUUCGAGUCCCGUACGGAACG [U7C G9A U13C A21U G38C C46A] | ≤ 0.5
26 | GUUCCGCUGGCGUAAUGGUAACGCGUCUCCCGCCUAAGGAGAAGACUGCGGGUUCGAGUCCCGUACGGAACG [U7C U32G] | 0.576
27 | GUUCCGCUGGCGUAAUGGUAACGCGUCUCCCUGCUAGGGAGAAGACUGCGGGUUCGAGUCCCGUACGGAGCG [U7C C33G A37G A70G] | ≤ 0.5
28 | GUUCCGCUGGCGUAAUGGUAACGCGUCUCCCUCUUAAGGAGAAGCCUGCGGGUUCGAGUGCCGUCCGGAACG [U7C C34U A45C C60G A65C] | ≤ 0.5
29 | GUUCCGCUGGCAUAAUGGUAACGCGUCUCCUUCCUAAGGAGAAGACUGCGGAUUCGAGUCCCGUACGGAACG [U7C G12A C31U G52A] | ≤ 0.5
30 | GUUCCGCUGGCGUAAUGGUAACGCGUUUCCCUCCUAAGGAGAUGACUGCGGGUUCGAGUCUCGUACGGAACG [U7C C27U A43U C61U] | ≤ 0.5
31 | GUUCCGCUGGCGUAAUGGUAACGCGACUCCCUCCUAAGGAGAAGACUGCGGGUUCGAGUCCCGUACGGAACG [U7C U26A] | 0.777
32 | GUUCCGCUGGCGUAAUGGUAACGCGGCUCCCUCCUAAGGAGAAGACUGCGGGUUCGAGUCCCGUACGGAACG [U7C U26G] | 0.649
33 | GUUCCGCUGGCGUAAUGGUAACGCGUCCCCCUCCUAAGGAGAAGACUGCGGGUUUGAGUCCCGUACGGAACG [U7C U28C C55U] | ≤ 0.5
34 | GUUCCGCUGGCGUAAUGGUAACGCGUCUCUCUCAUAAGGAGAAGAUUGCGGGUUCGAAUCCCGUUCGGAACG [U7C C30U C34A C46U G58A A65U] | ≤ 0.5
35 | GUUCCGCUGGCGUAAUGGUAACGCGUCUCCCUCCUAAGGAGAAGACUGCGGGUUCGUGUCCCGUACGGAACG [U7C A57U] | 0.749
36 | GUUCCGCUGGCGUAAUGGUAACGCGUCUCCGUCCUAAGGAGAAGUCUGCGGGUUCGAGUCCCGUACGGAACG [U7C C31G A45U] | ≤ 0.5
37 | GUUCCGCUGGCGUAAUGGUAACGCGUCUCCCUCCUAAGGAGAAGACUGAGGGUUCGAGUCCUGUACGGAUCG [U7C C49A C62U A70U] | ≤ 0.5

Reference: the RNAGym collection of RNA variant scans (doi:10.1126/science.aae0568)
